Positions of bridges follow the written chain, without caps; N, C: chain ends. Residues, ends and D or L forms follow the SMILES beside them. No end group written: not given here.
Experiments:
Format in all cases: cell-based
m-CLR:m-RAMP1 = m-CLR:m-RAMP1 (Mus musculus, UniProt Q9R1W5+Q9WTJ5); assay: cAMP production, agonist concentration-response, transfected Cos7 cells; details: for EC50: SEM
m-CLR:m-RAMP2 [1] = target: T1, m-CLR:m-RAMP2 (Mus musculus, UniProt Q9R1W5+Q9WUP0, P10T); assay: as above; details: for EC50: SEM
m-CLR:m-RAMP3 [2] = target: T2, m-CLR:m-RAMP3 (Mus musculus, UniProt Q9R1W5+Q9WUP1); assay: as above; details: SEM
[3] = target: T3, m-CTR:pcDNA (m-CTR alone) (Mus musculus, UniProt Q60755); assay: as above; details: SEM
T3 sequence (Q60755 42-496 isoform Q60755-2 limits assumed): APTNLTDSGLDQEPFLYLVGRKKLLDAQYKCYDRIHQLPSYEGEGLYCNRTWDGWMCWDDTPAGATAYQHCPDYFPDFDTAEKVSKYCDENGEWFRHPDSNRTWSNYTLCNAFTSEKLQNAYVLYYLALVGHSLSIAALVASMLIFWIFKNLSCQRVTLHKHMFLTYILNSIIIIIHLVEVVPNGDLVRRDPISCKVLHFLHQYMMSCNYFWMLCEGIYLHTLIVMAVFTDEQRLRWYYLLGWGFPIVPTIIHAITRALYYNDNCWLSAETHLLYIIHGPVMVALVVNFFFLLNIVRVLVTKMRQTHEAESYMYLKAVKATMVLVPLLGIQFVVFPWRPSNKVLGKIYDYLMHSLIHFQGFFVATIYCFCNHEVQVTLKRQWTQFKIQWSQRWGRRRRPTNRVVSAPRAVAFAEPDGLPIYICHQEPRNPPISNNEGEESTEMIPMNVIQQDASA

m-CTR:m-RAMP1 = target: T4, m-CTR:m-RAMP1 (Mus musculus, UniProt Q60755+Q9WTJ5); assay: as above; details: for EC50: SEM
T4 sequence (Q60755 42-496 isoform Q60755-2 limits assumed): T3 sequence (Q60755 42-496 isoform Q60755-2 limits assumed)
T4 sequence (Q9WTJ5 27-148): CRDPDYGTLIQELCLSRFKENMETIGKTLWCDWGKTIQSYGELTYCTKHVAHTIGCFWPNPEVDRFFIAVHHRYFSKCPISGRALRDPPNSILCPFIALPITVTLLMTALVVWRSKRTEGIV

m-CTR:m-RAMP2 = target: T5, m-CTR:m-RAMP2 (Mus musculus, UniProt Q60755+Q9WUP0, P10T); assay: as above; details: SEM
T5 sequence (Q60755 42-496 isoform Q60755-2): T3 sequence (Q60755 42-496 isoform Q60755-2 limits assumed)
T5 sequence (Q9WUP0 45-189): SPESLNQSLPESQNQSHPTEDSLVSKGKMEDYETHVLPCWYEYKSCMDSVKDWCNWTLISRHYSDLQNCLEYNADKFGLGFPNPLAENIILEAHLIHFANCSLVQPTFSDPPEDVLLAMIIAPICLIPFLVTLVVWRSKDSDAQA

m-CTR:m-RAMP3 = target: T6, m-CTR:m-RAMP3 (Mus musculus, UniProt Q60755+Q9WUP1); assay: as above; details: for EC50: SEM; for fold increase in potency relative to m-CTR alone: m-CTR:m-RAMP3 versus m-CTR:pcDNA
T6 sequence (Q60755 42-496 isoform Q60755-2 limits assumed): T3 sequence (Q60755 42-496 isoform Q60755-2 limits assumed)
T6 sequence (Q9WUP1 23-147): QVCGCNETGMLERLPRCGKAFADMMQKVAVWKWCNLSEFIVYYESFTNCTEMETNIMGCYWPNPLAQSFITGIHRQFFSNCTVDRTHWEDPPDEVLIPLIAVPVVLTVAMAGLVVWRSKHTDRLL

m-CLR:pcDNA = m-CLR:pcDNA (Mus musculus, UniProt Q9R1W5); assay: cAMP production, agonist stimulation, Cos7 cells with m-CLR without RAMP; details: concentrations as high as 10 μM
Outline: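 Mouse CLR was co-transfected 1:1 with empty pcDNA3.1(+) (no RAMP) into Cos-7 cells with polyethylenimine. Cells were seeded at 15,000–20,000/well, transfected 18–24 h later and used about 48 h after that. After 30 min in DMEM with 1 mM IBMX and 0.1% BSA, agonist peptides were applied for 15 min at 37 °C. Forskolin (100 µM final) served as positive control. cAMP was quantified by LANCE assay from a standard curve, in duplicate or triplicate.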

m-CLR:m-RAMP2 [4] = target: T1, m-CLR:m-RAMP2; assay: Antagonism of agonist-stimulated cAMP production, transfected Cos7 cells
m-CLR:m-RAMP3 [5] = target: T2, m-CLR:m-RAMP3; assay: as above; details: agonist m-AM, mean ± s.e.m., n = 5, SEM

Chain of m-CLR:m-RAMP1 (Q9R1W5 23-463, one chain of several): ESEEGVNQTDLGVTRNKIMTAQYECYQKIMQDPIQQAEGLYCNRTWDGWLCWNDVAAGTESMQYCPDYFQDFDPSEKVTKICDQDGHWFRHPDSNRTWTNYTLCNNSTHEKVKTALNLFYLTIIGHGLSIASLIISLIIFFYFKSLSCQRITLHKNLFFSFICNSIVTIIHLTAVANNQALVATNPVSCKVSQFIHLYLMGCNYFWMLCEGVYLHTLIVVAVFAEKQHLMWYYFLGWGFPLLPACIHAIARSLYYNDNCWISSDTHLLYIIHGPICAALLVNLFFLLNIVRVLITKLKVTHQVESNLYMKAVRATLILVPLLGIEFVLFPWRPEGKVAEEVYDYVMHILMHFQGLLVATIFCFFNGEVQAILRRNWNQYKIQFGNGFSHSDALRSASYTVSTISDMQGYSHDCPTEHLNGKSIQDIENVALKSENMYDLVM
T2 sequence (Q9R1W5 23-463, one chain of several): as above
T1 sequence (Q9R1W5 23-463, one chain of several): as above
Chain of m-CLR:pcDNA (Q9R1W5 23-463): as the sequence (Q9R1W5 23-463, one chain of several) above

Compound	EC50 (m-CLR:m-RAMP1)	EC50 (m-CLR:m-RAMP2 [1])	EC50 (m-CLR:m-RAMP3 [2])	EC50 [3]	EC50 (m-CTR:m-RAMP1)	EC50 (m-CTR:m-RAMP2)	EC50 (m-CTR:m-RAMP3)	fold increase in potency relative to m-CTR alone (m-CTR:m-RAMP3)	cAMP response to stimulation (m-CLR:pcDNA)	pA2 (m-CLR:m-RAMP2 [4]; agonist m-AM, m-CLR:m-RAMP2, mean ± s.e.m., n = 5, SEM)	fold more effective at m-CLR:m-RAMP2 over m-CLR:m-RAMP3 (m-CLR:m-RAMP2 [4]; from pA2, agonist m-AM)	pA2 (m-CLR:m-RAMP3 [5])	fold less potent than m-AM (m-CLR:m-RAMP2 [1]; m-CLR:m-RAMP2, cAMP pEC50)	fold increase in potency relative to m-CTR alone (m-CTR:m-RAMP1; m-CTR:m-RAMP1 versus m-CTR:pcDNA)	fold less potent than m/r-αCGRP (m-CLR:m-RAMP1; m-CLR:m-RAMP1, cAMP pEC50)
YRQSMNQGSRSNGCRFGTCTFQKLAHQIYQLTDKDKDGMAPRNKISPQGY-NH2 (disulfide 14-19) [m-AM]	6.61 nM	1.55 nM	0.468 nM	37.2 nM	27.5 nM	19.5 nM	3.55 nM	11 fold	did not respond						
h-AM22-52: commonly used AM-receptor antagonist, purchased from Bachem										5.71 ± 0.03	three	5.19 ± 0.21			
PHAQLLRVGCVLGTCQVQNLSHRLWQLVRPAGRRDSAPVDPSSPHSY-NH2 (disulfide 10-15) [m-AM2_47]	4.47 nM	10.5 nM	1.32 nM	56.2 nM	6.92 nM	42.7 nM	2.14 nM	26 fold					~ seven	eight	
CC(C)C[C@H](NC(=O)[C@H](CCCNC(=N)N)NC(=O)[C@H](Cc1c[nH]cn1)NC(=O)[C@H](CO)NC(=O)[C@H](CC(C)C)NC(=O)[C@H](CC(N)=O)NC(=O)[C@H](CCC(N)=O)NC(=O)[C@@H](NC(=O)[C@H](CCC(N)=O)NC(=O)[C@@H]1CSSC[C@H](NC(=O)CNC(=O)[C@@H](N)C(C)C)C(=O)N[C@@H](C(C)C)C(=O)N[C@@H](CC(C)C)C(=O)NCC(=O)N[C@@H]([C@@H](C)O)C(=O)N1)C(C)C)C(=O)N[C@@H](Cc1c[nH]c2ccccc12)C(=O)N[C@@H](CCC(N)=O)C(=O)N[C@@H](CC(C)C)C(=O)N[C@H](C(=O)N[C@@H](CCCNC(=N)N)C(=O)N1CCC[C@H]1C(=O)N[C@@H](C)C(=O)NCC(=O)N[C@@H](CCCNC(=N)N)C(=O)N[C@@H](CCCNC(=N)N)C(=O)N[C@@H](CC(=O)O)C(=O)N[C@@H](CO)C(=O)N[C@@H](C)C(=O)N1CCC[C@H]1C(=O)N[C@H](C(=O)N[C@@H](CC(=O)O)C(=O)N1CCC[C@H]1C(=O)N[C@@H](CO)C(=O)N[C@@H](CO)C(=O)N1CCC[C@H]1C(=O)N[C@@H](Cc1c[nH]cn1)C(=O)N[C@@H](CO)C(=O)N[C@@H](Cc1ccc(O)cc1)C(N)=O)C(C)C)C(C)C [m-AM2_40] (H-VGCVLGTCQVQNLSHRLWQLVRPAGRRDSAPVDPSSPHSY-NH2; disulfide 3-8; N-terminus assumed)	0.955 nM	3.72 nM	0.776 nM	12.3 nM	3.02 nM	8.13 nM	1.66 nM								approximately 14 fold
